This note sets out measurements from ChEMBL document CHEMBL4049434, “Radiolabeled Dibenzodiazepinone-Type Antagonists Give Evidence of Dualsteric Binding at the M2 Muscarinic Acetylcholine Receptor” (J Med Chem, 2017).

Where only a bound is given, the exact number is not on record here.

The target of assay [1] is T1, Muscarinic acetylcholine receptor M5 (Homo sapiens, UniProt P08912).
T1 sequence (P08912 whole entry): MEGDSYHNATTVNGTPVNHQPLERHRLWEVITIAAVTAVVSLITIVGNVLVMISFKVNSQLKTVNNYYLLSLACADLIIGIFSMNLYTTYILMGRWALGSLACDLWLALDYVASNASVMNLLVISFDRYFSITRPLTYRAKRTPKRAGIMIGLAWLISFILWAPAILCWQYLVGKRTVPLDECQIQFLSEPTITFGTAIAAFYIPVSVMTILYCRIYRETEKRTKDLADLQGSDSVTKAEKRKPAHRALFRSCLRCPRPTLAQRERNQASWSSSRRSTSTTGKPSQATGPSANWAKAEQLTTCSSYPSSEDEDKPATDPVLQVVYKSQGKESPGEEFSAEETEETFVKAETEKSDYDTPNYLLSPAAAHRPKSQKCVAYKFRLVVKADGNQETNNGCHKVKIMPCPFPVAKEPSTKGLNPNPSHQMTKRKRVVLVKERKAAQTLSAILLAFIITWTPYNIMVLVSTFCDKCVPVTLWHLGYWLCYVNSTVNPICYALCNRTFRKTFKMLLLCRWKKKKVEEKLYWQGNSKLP
Description: Displacement of [3H]NMS from human muscarinic acetylcholine receptor M5 expressed in CHOK9 cells after 3 hrs by liquid scintillation counting assay. The format is cell-based.

Assay [2] has as its target Muscarinic acetylcholine receptor M3 (Homo sapiens, UniProt P20309). The experiment in a line: Displacement of [3H]NMS from human muscarinic acetylcholine receptor M3 expressed in CHOK9 cells after 3 hrs by liquid scintillation counting assay. The format is cell-based. (Loss of bound radioactivity is the signal in a displacement assay; it reports binding, not function.)

In assay [3] the target is T2, Muscarinic acetylcholine receptor M2 (Homo sapiens) (UniProt P08172).
T2 sequence (whole entry): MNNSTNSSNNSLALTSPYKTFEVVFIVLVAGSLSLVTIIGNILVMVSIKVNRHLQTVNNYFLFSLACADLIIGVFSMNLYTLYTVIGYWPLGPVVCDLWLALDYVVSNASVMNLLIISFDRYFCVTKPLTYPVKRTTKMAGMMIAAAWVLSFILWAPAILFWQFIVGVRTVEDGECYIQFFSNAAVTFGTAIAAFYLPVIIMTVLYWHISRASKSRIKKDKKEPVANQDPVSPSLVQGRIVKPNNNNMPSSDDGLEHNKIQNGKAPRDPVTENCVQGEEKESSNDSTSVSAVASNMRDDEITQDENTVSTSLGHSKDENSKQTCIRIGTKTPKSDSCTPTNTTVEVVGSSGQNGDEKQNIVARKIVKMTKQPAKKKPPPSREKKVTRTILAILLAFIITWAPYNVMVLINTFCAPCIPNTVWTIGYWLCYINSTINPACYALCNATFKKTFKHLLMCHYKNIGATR
Description: Binding affinity to human muscarinic acetylcholine receptor M2 expressed in CHOK9 cells assessed as dissociation rate constant after 105 mins by liquid scintillation counting assay. The following applies: tested as the 3H-labelled form. The class given is cell-based.

The target in assay [4] is T2, Muscarinic acetylcholine receptor M2 (Homo sapiens). Description: Binding affinity to human muscarinic acetylcholine receptor M2 expressed in CHOK9 cell suspension after 2 hrs by liquid scintillation counting assay. The settings on record: tested as the 3H-labelled form.
The target is the same in assay [5]. Description: Binding affinity to human muscarinic acetylcholine receptor M2 expressed in CHOK9 cell homogenate after 2 hrs by liquid scintillation counting assay. The settings on record: tested as the 3H-labelled form. Put shortly:
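CHO-hM2 cell homogenates (25–30 μg protein/well) in L15 medium with 1% BSA, 23 ± 1 °C, 2 h with tritiated dimeric radioligand. Competition used 0.5 nM radioligand; additional 0.4, 1, 2 and 4 nM in W84 experiments. […] Four-parameter logistic fits; at least three experiments in triplicate.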

For assay [6], the target named is T3, Muscarinic acetylcholine receptor M4 (Homo sapiens, UniProt P08173).
T3 sequence (P08173 whole entry): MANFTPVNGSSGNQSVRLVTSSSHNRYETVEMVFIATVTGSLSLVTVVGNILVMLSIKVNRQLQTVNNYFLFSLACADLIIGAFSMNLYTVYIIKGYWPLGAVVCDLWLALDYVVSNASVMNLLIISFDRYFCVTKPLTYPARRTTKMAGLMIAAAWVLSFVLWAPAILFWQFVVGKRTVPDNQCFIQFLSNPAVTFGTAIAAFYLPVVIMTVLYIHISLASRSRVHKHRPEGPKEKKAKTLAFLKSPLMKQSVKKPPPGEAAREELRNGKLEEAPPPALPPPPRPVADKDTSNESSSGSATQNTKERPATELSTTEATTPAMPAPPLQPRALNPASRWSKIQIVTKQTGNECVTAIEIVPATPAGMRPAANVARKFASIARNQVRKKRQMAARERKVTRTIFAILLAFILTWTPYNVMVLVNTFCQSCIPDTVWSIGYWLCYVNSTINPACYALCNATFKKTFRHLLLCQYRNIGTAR
Description: Displacement of [3H]NMS from human muscarinic acetylcholine receptor M4 expressed in CHOK9 cells after 3 hrs by liquid scintillation counting assay. The format is cell-based.

Assay [7] deals with T4, Muscarinic acetylcholine receptor M2 (Homo sapiens, UniProt P08172).
T4 sequence (P08172 whole entry): T2 sequence (whole entry)
Description: Displacement of [3H]UNSW-MK259 from human muscarinic acetylcholine receptor M2 expressed in CHOK9 cells after 3 hrs by liquid scintillation counting assay. The format is cell-based.

For assay [8], the target named is T2, Muscarinic acetylcholine receptor M2 (Homo sapiens). The experiment in a line: Binding affinity to human muscarinic acetylcholine receptor M2 expressed in CHOK9 cell suspension at Kd in presence of 500-fold excess atropine after 2 hrs by liquid scintillation counting assay relative to control. The settings on record: tested as the 3H-labelled form.
Assay [9] has the same target. Description: Binding affinity to human muscarinic acetylcholine receptor M2 expressed in live adherent CHOK9 cells at Kd in presence of 500-fold excess atropine after 2 hrs by liquid scintillation counting assay relative to control. The class given is cell-based. The following applies: tested as the 3H-labelled form. Put shortly:
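Live adherent CHO-hM2 cells in L15 medium with 1% BSA, 23 ± 1 °C, 2 h incubation. Competition at 2 nM radioligand; additional 4, 8, 15 and 30 nM in W84 experiments. […] Saturation data fitted one-site; competition by four-parameter logistic fits; at least three experiments in triplicate.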

For assay [10], the target named is T4, Muscarinic acetylcholine receptor M2. The experiment in a line: Displacement of [3H]UR-AP060 from human muscarinic acetylcholine receptor M2 expressed in CHOK9 cell homogenate after 3 hrs by liquid scintillation counting assay.
For assay [11], the target named is T2, Muscarinic acetylcholine receptor M2 (Homo sapiens). Description: (§1) Competitive antagonist activity at human muscarinic acetylcholine receptor M2 expressed in HEK293 cells coexpressing HA tagged Galpha-protein qi5 assessed as inhibition of 10 uM carbachol-induced IP1 accumulation preincubated for 30 mins followed by carbachol addition measured after 1 hr by HTRF assay. The class given is functional, cell-based. The essentials: (§2)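 HEK-293 transiently cotransfected with human M2R and Gαqi5-HA. Cells preincubated 30 min with antagonist, then carbachol added (final 0.1, 0.3, 1 or 10 μM), 1 h at 37 °C. IP1 detected by HTRF (620/670 nm emission, 330 nm excitation). At least four independent experiments, each in duplicate.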
A general note: TR-FRET usually uses a lanthanide donor and a delayed reading to cut background.

Assay [12] has as its target T4, Muscarinic acetylcholine receptor M2. The description is as §1. The class given is functional, cell-based. The essentials:
as §2

Assay [13] addresses T2, Muscarinic acetylcholine receptor M2 (Homo sapiens). The experiment in a line: Binding affinity to human muscarinic acetylcholine receptor M2 expressed in CHOK9 cells assessed as association rate constant incubated up to 140 mins by liquid scintillation counting assay. The format is cell-based. The settings on record: tested as the 3H-labelled form.

Sequence of Muscarinic acetylcholine receptor M3 (P20309 whole entry): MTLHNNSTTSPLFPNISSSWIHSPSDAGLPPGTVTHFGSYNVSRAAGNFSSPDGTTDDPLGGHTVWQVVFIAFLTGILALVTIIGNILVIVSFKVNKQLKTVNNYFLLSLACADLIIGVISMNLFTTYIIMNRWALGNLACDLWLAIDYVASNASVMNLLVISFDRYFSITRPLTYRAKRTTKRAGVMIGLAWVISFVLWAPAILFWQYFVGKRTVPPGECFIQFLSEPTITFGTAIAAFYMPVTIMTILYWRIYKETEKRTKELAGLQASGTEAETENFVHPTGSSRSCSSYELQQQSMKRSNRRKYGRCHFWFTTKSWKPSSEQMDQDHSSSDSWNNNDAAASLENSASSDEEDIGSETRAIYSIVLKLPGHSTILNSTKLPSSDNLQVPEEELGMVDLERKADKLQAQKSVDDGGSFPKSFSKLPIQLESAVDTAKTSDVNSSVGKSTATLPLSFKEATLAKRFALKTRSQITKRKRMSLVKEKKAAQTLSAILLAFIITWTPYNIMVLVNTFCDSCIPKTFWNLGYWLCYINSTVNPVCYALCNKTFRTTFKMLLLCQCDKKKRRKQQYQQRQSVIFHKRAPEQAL

For `CCC(=O)NCc1cc(C(=O)NCCNC(=O)CCc2cn(CCCCC3CCN(CC(=O)N4c5ccccc5NC(=O)c5ccccc54)CC3)cn2)cc(C(=O)NCCNC(=O)CCc2cn(CCCCC3CCN(CC(=O)N4c5ccccc5NC(=O)c5ccccc54)CC3)cn2)c1.O=C(O)C(F)(F)F.O=C(O)C(F)(F)F.O=C(O)C(F)(F)F.O=C(O)C(F)(F)F`, the Ki (as a rule, the equilibrium dissociation constant of an inhibitor or competing ligand from its target) was 22.9 nM in assay [1]; 15.5 nM in [2]; 0.468 nM in [6]; 0.107 nM in assay [7]; 1.05 nM in [10]. Besides, the K in [3] was 0.011 min⁻¹; in assay [13], 933000 M⁻¹ s⁻¹. Besides, the Bmax (disintegrations/minute) in [4] was 1800; in assay [5], 620. The figures for the Activity in [8] and in assay [9] were less than 15% and more than 60%, respectively. Further, the inhibition entry in assay [11] was “Dose-dependent effect”. Also, the IC50 (usually the point on the concentration scale where inhibition reaches its midpoint) in [12] is 263 nM.
